Experimental data reported in ChEMBL document CHEMBL3228031, “Prodrugs of 9-(beta-D-arabinofuranosyl)adenine 2. Synthesis and evaluation of a number of 2',3'- and 3',5'-di-O-acyl derivatives” (J Med Chem, 1979).
Converted amounts (≈) assume the structure as drawn. One block for each molecule: values may come before it. The source made the active and inactive calls. No cut-off for these calls is given here.

What was measured:
[1] = Aqueous solubility of the compound at pH 7; type: physicochemical
[2] = biological target: T1, Adenosine deaminase (Bos taurus, UniProt P56658); assay: Activity of calf mucosal adenosine deaminase assessed as enzyme-mediated drug metabolism by liquid chromatographic analysis; type: ADME; conditions: cattle
T1 sequence (P56658 whole entry): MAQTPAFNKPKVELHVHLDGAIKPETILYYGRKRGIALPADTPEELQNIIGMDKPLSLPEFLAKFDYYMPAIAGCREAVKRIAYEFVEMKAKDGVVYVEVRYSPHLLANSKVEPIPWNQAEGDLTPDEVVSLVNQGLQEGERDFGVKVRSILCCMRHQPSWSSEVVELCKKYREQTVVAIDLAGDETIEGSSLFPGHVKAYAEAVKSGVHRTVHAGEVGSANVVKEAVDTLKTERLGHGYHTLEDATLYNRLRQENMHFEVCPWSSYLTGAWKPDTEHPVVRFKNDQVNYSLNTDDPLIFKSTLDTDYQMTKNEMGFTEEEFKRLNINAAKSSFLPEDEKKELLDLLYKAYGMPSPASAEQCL
Summary of the method: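 Drug exposed to the deaminase, with enzyme level also raised 10- and 100-fold. Reaction mixtures analysed by reverse-phase C18 LC (aqueous acetonitrile eluent, 254-nm UV detection) for unchanged substrate.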

[3] = tested on: Human alphaherpesvirus 1; assay: Antiviral activity against Herpes simplex virus 1 assessed as plaque reduction at 0.53 x 10^-5 M by cell-based assay relative to vidarabine; type: functional
Summary of the method: (§1)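 HSV-1 plaque-reduction assay by the Hsiung–Melnick procedure. Challenge was 125-300 plaque-forming units. An ara-A control was run alongside each sample at the same molar concentration with an identical virus challenge. Data were confirmed by duplicate assay (±10%).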

[4] = tested on: Human alphaherpesvirus 1; assay: Antiviral activity against Herpes simplex virus 1 assessed as plaque reduction at 1.71 x 10^-5 M by cell-based assay relative to vidarabine; type: functional; summary of the method: as §1
[5] = tested on: Human alphaherpesvirus 1; assay: Antiviral activity against Herpes simplex virus 1 assessed as plaque reduction at 0.53 x 10^-5 M by cell-based assay relative to control; type: functional; conditions: Human alphaherpesvirus 1, read-out: INH; summary of the method: as §1
[6] = tested on: Human alphaherpesvirus 2; assay: Antiviral activity against Herpes simplex virus 2 Magill infected in guinea pig assessed as prevention of paralysis at 10% compound concentration treated intravaginally bid for 4 days measured on day 16 post-infection; type: functional, organism-based
Summary of the method: (§2)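 Animals were infected intravaginally with 1 × 10^2.82 PFU in 0.1 mL. Drug ointments were given intravaginally starting 4 h postinfection, then twice daily for 4 days, filling the vagina. Clinical signs were scored as animals positive/infected. Cure meant no symptoms, or symptoms healed by day 16 postinfection; it was reported as cured/infected.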

[7] = tested on: Human alphaherpesvirus 2; assay: Antiviral activity against Herpes simplex virus 2 Magill infected in guinea pig assessed as prevention of vaginal discharge at 10% compound concentration treated intravaginally bid for 4 days measured on day 16 post-infection; type: functional, organism-based; summary of the method: as §2
[8] = tested on: Human alphaherpesvirus 2; assay: Antiviral activity against Herpes simplex virus 2 Magill infected in guinea pig assessed as prevention of inflammation at 10% compound concentration treated intravaginally bid for 4 days measured on day 16 post-infection; type: functional, organism-based; summary of the method: as §2
[9] = tested on: Human alphaherpesvirus 2; assay: Antiviral activity against Herpes simplex virus 2 Magill infected in guinea pig assessed as cured animal at 10% compound concentration treated intravaginally bid for 4 days measured on day 16 post-infection; type: functional, organism-based; summary of the method: as §2
[10] = tested on: Human alphaherpesvirus 2; assay: Antiviral activity against Herpes simplex virus 2 Magill infected in guinea pig assessed as prevention of death at 10% compound concentration treated intravaginally bid for 4 days measured on day 16 post-infection; type: functional, organism-based; summary of the method: as §2
[11] = tested on: Human alphaherpesvirus 2; assay: Antiviral activity against Herpes simplex virus 2 Magill infected in guinea pig assessed as prevention of vesiculation of labia and vulva at 10% compound concentration treated intravaginally bid for 4 days measured on day 16 post-infection; type: functional, organism-based; summary of the method: as §2
[12] = tested on: Human alphaherpesvirus 1; assay: Antiviral activity against Herpes simplex virus 1 assessed as plaque reduction at 0.18 x 10^-5 M by cell-based assay relative to control; type: functional; summary of the method: as §1
[13] = tested on: Human alphaherpesvirus 2; assay: Antiviral activity against Herpes simplex virus 2 Magill infected in guinea pig assessed as prevention of death at 3% compound concentration treated intravaginally bid for 4 days measured on day 16 post-infection; type: functional, organism-based; summary of the method: as §2
[14] = tested on: Human alphaherpesvirus 2; assay: Antiviral activity against Herpes simplex virus 2 Magill infected in guinea pig assessed as prevention of vulvo-vaginal swelling at 3% compound concentration treated intravaginally bid for 4 days measured on day 16 post-infection; type: functional, organism-based; summary of the method: as §2
[15] = species: Cavia porcellus; assay: Toxicity in albino guinea pig assessed as occurrence of irritation at 3% compound concentration treated intravaginally bid for 4 days; type: organism-based; conditions: in vivo, other, 96 h
[16] = tested on: Human alphaherpesvirus 2; assay: Antiviral activity against Herpes simplex virus 2 Magill infected in guinea pig assessed as cured animal at 3% compound concentration treated intravaginally bid for 4 days measured on day 16 post-infection; type: functional, organism-based; summary of the method: as §2
[17] = tested on: Human alphaherpesvirus 1; assay: Antiviral activity against Herpes simplex virus 1 assessed as plaque reduction at 0.18 x 10^-5 M by cell-based assay relative to vidarabine; type: functional; summary of the method: as §1
[18] = tested on: Human alphaherpesvirus 2; assay: Antiviral activity against Herpes simplex virus 2 Magill infected in guinea pig assessed as prevention of vaginal discharge at 3% compound concentration treated intravaginally bid for 4 days measured on day 16 post-infection; type: functional, organism-based; summary of the method: as §2
[19] = tested on: Human alphaherpesvirus 1; assay: Antiviral activity against Herpes simplex virus 1 assessed as plaque reduction at 1.75 x 10^-5 M by cell-based assay relative to control; type: functional; summary of the method: as §1
[20] = tested on: Human alphaherpesvirus 2; assay: Antiviral activity against Herpes simplex virus 2 Magill infected in guinea pig assessed as prevention of paralysis at 3% compound concentration treated intravaginally bid for 4 days measured on day 16 post-infection; type: functional, organism-based; summary of the method: as §2
[21] = tested on: Human alphaherpesvirus 2; assay: Antiviral activity against Herpes simplex virus 2 Magill infected in guinea pig assessed as prevention of inflammation at 3% compound concentration treated intravaginally bid for 4 days measured on day 16 post-infection; type: functional, organism-based; summary of the method: as §2
[22] = tested on: Human alphaherpesvirus 1; assay: Antiviral activity against Herpes simplex virus 1 assessed as plaque reduction at 1.75 x 10^-5 M by cell-based assay relative to vidarabine; type: functional; summary of the method: as §1
[23] = tested on: Human alphaherpesvirus 2; assay: Antiviral activity against Herpes simplex virus 2 Magill infected in guinea pig assessed as prevention of vesiculation of labia and vulva at 3% compound concentration treated intravaginally bid for 4 days measured on day 16 post-infection; type: functional, organism-based; summary of the method: as §2
[24] = tested on: Human alphaherpesvirus 1; assay: Antiviral activity against Herpes simplex virus 1 assessed as plaque reduction at 0.17 x 10^-5 M by cell-based assay relative to vidarabine; type: functional; summary of the method: as §1
[25] = tested on: Human alphaherpesvirus 1; assay: Antiviral activity against Herpes simplex virus 1 assessed as plaque reduction at 0.17 x 10^-5 M by cell-based assay relative to control; type: functional; summary of the method: as §1
[26] = tested on: Human alphaherpesvirus 1; assay: Antiviral activity against Herpes simplex virus 1 assessed as plaque reduction at 1.76 x 10^-5 M by cell-based assay relative to vidarabine; type: functional; summary of the method: as §1
[27] = tested on: Human alphaherpesvirus 1; assay: Antiviral activity against Herpes simplex virus 1 assessed as plaque reduction at 1.67 x 10^-5 M by cell-based assay relative to control; type: functional; summary of the method: as §1
[28] = tested on: Human alphaherpesvirus 1; assay: Antiviral activity against Herpes simplex virus 1 assessed as plaque reduction at 1.67 x 10^-5 M by cell-based assay relative to vidarabine; type: functional; summary of the method: as §1

solubility ([1]; buffer): soluble | Stability [2]: Unstable
SMILES: CC(=O)O[C@H]1[C@H](O)[C@H](n2cnc3c(N)ncnc32)O[C@@H]1CO
inhibition at 1.7 µM [24]: 36% | inhibition at 17.1 µM [4]: 87% | inhibition at 1.7 µM [25]: 9%

solubility ([1]; buffer): soluble | Stability [2]: Stable
SMILES: CC(=O)O[C@H]1[C@H](O)[C@@H](CO)O[C@H]1n1cnc2c(N)ncnc21
inhibition at 1.7 µM [24]: 60% | inhibition at 17.1 µM [4]: 90% | inhibition at 1.7 µM [25]: 0%

solubility ([1]; aqueous, read-out: solubility): 2300 µg/mL (≈ 6.06 mM) | Stability [2]: Stable
SMILES: CCC(=O)OC[C@H]1O[C@@H](n2cnc3c(N)ncnc32)[C@@H](O)[C@@H]1OC(=O)CC
inhibition at 1.8 µM [12]: 0% | inhibition at 1.8 µM [17]: 23% | inhibition at 17.6 µM [26]: 76%

solubility ([1]; aqueous, read-out: solubility): < 10 µg/mL | Stability [2]: Stable
SMILES: CC(C)(C)C(=O)OC[C@H]1O[C@@H](n2cnc3c(N)ncnc32)[C@@H](O)[C@@H]1OC(=O)C(C)(C)C
inhibition at 16.7 µM [27]: 0% | inhibition at 16.7 µM [28]: 100%

Continued, molecule first:

SMILES: CC(C)C(=O)O[C@H]1[C@H](OC(=O)C(C)C)[C@@H](CO)O[C@H]1n1cnc2c(N)ncnc21
solubility ([1]; aqueous, read-out: solubility): 420 µg/mL (≈ 1.03 mM) | Stability [2]: Stable | inhibition at 5.3 µM [3]: 73% | inhibition at 17.1 µM [4]: 90% | inhibition at 5.3 µM [5]: 0%

SMILES: Nc1ncnc2c1ncn2[C@@H]1O[C@H](COP(=O)(O)O)[C@@H](O)[C@@H]1O
Activity [6]: Active | Activity [7]: Active | Activity [8]: Active | Activity [9]: Active | Activity [10]: Active | Activity [11]: Active

SMILES: CC(=O)O[C@H]1[C@H](OC(C)=O)[C@@H](CO)O[C@H]1n1cnc2c(N)ncnc21
inhibition at 1.8 µM [12]: 0% | solubility ([1]; aqueous, read-out: solubility): 33000 µg/mL (≈ 93.9 mM) | Activity [13]: Active | Stability [2]: Stable | Activity [14]: Active | Activity [15]: Non-toxic | Activity [16]: Active | inhibition at 1.8 µM [17]: 40% | Activity [18]: Active | inhibition at 17.5 µM [19]: 68% | Activity [20]: Active | Activity [21]: Active | inhibition at 17.5 µM [22]: 100% | Activity [23]: Active
